Experimental data published in publication PMC10671706 (Journal of medicinal chemistry, 2022).
Bridge positions count the residues as written; N and C are the ends. Square brackets hold non-standard residues; d marks the D form. Ends that are not written are not given here. Peptide text beside a SMILES is read from it.

Assays:
[1] = test system: trypsin; conditions: cited from earlier work
[2] = test system: PD-1/PD-L1 complex; conditions: cited from earlier work
[3] = target: human PD-1/PD-L1 interaction (Homo sapiens, UniProt Q9NZQ7); assay: Protein-based PD-1/PD-L1 blocking assay; type: binding; conditions: human PD-L1/PD-1 protein interaction
Chain of human PD-1/PD-L1 interaction (Q9NZQ7 19-238 limits assumed): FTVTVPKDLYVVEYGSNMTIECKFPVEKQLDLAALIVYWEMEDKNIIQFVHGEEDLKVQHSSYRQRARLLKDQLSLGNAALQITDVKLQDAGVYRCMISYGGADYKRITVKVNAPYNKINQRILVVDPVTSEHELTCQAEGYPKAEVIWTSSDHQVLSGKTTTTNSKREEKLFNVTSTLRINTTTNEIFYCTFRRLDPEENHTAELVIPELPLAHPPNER

[4] = test system: CT26 tumor; assay: Anti-tumor activity and survival study in CT26 syngeneic Balb/c mouse model; type: in vivo
Summary of the method: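 CT26 cells (~1×10^6) implanted s.c. in the right flank of male and female Balb/c mice. At 200-250 mm3, mice were split into five groups of 4 female + 4 male. Test compound or anti-mouse PD-L1 antibody 0.5 mg/kg i.p. daily, day 10–18; saline i.p. control. Caliper volume = 1/2 × length × width2. RTV = day 18/day 10 volume; TGI on day 18; survival curves.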

In the case of IDR-1018, the “time to degradation in trypsin” value [1] is listed as “less than 30 min”.

In the case of C[C@@H](O)[C@H](NC(=O)N[C@@H](CC(N)=O)c1nc([C@@H](N)CO)no1)C(=O)O [CA-170], the “blocking of the formation of the PD-1/PD-L1 complex” value [2] is given as “could not block the formation of the PD-1/PD-L1 complex”.

With CC(=O)N[C@H]1CSSC[C@@H](C(=O)N[C@@H](Cc2c[nH]c3ccccc23)C(=O)N[C@@H](CC(N)=O)C(=O)N[C@@H](CC(C)C)C(=O)N[C@@H](CC(N)=O)C(=O)N[C@H](C(N)=O)[C@@H](C)O)NC(=O)[C@H](Cc2ccc(O)cc2)NC(=O)[C@H](Cc2ccc(O)cc2)NC(=O)[C@H](CO)NC(=O)[C@H](CCCNC(=N)N)NC(=O)[C@H](Cc2c[nH]cn2)NC1=O [C12] (Ac-CHRSYYCWNLNT-NH2; disulfide 1-7; N-terminus and C-terminus assumed) the “increase in the blocking efficiency (normalized against the parent peptide CLP-2)” value ([3]; peptide at 5 μM) was roughly 2 fold, the “survival of the mice compared with the saline group” value ([4]; 0.5 mg/kg intraperitoneally daily) was “significant improvement in survival” and the “anti-tumor activity (tumor growth) compared with the saline group” value ([4]; 0.5 mg/kg intraperitoneally daily from day 10 to day 18, CT26 Balb/c mice) was “significant anti-tumor activity”.

In the case of “d(CNLNWTYYSRHC) ([dC][dN][dL][dN][dW][dT][dY][dY][dS][dR][dH][dC]; cysteine pairing not given here; also: retro-inverso) [retro-inverso sequence of the C7 peptide]”, the “blocking efficiency / blocking activity (in words)” value ([3]; screening at 5 μM normalized against CLP-2) is reported as “loss of the blocking efficiency”.
